Reference: paper PMC2939729 (Cancer cell, 2010)

Columns and labels:
[1] = molecular target: BMK1 (Homo sapiens, UniProt Q13164); experiment: A549 xenograft: BMK1 activation and p21 in tumor homogenates; assay type: in vivo; conditions: Nod/Scid mice, 50 mg/kg twice a day, 2 days
[2] = test system: p21 expression; experiment: p21 expression in MEF cells, western blot; assay type: cell-based; conditions: 5 μM, 16 hours
Procedure, shortened: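 Pml+/+ and Pml−/− MEFs were treated with or without test compound (5 μM) for 16 hr. Lysates were western-blotted with anti-p21 antibody. p21 was quantified by densitometry, normalised to GAPDH, and expressed relative to untreated Pml+/+ cells (set to 1). n = 5; Student's t test.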

[3] = test system: xenografted human (HeLa) or syngeneic mouse (LL/2) tumors; experiment: In vivo tumorigenesis experiments; set-up: species or system mice
Procedure, shortened: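 Tumour cells in DMEM were injected s.c. into the right flank of 6-week-old mice: HeLa at 5 × 10^5 into Nod/Scid mice, or LL/2 at 1 × 10^6 into C57Bl/6 mice. Groups of 6 received 50 mg/kg i.p. twice daily, starting day 1, 7 or 14 (HeLa, to day 28) or day 1, 7 or 10 (LL/2, to day 17). Controls received carrier solution. Tumours were measured by caliper every 2–3 days, volume = L × W² × 0.52. BrdU was detected in tumour sections with anti-BrdU antibody, DAPI counterstain (6 mice, 9 slices). Student's t test was used.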

[4] = molecular target: T1, DCAMKL1 (Homo sapiens, UniProt O15075); experiment: in vitro ATP-site competition binding assay, panel of 402 kinases; conditions: 10 μM inhibitor
T1 sequence (O15075 1-740): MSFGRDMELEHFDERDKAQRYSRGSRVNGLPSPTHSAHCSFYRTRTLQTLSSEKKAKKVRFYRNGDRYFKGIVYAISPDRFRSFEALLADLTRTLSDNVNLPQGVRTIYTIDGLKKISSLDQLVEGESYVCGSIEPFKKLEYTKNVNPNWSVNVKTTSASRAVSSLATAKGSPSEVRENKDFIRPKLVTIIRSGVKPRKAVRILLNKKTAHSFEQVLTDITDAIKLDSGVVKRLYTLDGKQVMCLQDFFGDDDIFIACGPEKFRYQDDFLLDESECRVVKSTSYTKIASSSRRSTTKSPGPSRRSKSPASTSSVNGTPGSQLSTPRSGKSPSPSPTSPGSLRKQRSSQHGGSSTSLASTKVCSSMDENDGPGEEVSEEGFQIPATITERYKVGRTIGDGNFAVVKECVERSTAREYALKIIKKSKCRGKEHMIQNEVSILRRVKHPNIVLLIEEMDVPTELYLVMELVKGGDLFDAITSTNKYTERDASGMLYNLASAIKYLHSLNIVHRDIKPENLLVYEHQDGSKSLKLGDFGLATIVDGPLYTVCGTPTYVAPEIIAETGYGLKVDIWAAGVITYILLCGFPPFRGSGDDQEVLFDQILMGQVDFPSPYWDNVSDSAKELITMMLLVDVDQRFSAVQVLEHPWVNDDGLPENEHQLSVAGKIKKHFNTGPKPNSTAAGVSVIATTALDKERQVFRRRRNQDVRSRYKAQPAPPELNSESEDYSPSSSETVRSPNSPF

[5] = molecular target: T2, TNK1 (Homo sapiens, UniProt Q13470); experiment: Inhibitory effect on TNK1 in vitro and in vivo
T2 sequence (Q13470 1-666): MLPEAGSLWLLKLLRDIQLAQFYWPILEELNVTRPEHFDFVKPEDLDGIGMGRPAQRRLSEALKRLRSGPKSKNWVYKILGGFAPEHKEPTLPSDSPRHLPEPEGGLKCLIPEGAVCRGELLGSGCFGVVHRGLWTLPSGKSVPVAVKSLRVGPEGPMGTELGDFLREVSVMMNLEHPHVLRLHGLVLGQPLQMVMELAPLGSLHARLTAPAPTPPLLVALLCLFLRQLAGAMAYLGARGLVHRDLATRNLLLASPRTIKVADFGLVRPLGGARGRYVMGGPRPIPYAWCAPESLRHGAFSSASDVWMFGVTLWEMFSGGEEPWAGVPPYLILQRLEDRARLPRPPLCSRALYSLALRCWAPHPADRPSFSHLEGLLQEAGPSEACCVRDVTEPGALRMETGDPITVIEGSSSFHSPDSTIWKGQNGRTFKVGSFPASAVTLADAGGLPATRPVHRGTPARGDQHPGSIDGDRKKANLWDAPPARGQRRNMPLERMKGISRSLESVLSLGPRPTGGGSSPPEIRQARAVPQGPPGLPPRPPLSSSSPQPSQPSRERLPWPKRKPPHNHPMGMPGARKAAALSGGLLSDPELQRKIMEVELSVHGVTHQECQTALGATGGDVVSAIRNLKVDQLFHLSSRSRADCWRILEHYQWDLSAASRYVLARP

[6] = molecular target: T3, MEK5 (Homo sapiens, UniProt Q13163); experiment: KiNativ profiling in HeLa cell lysates; assay type: binding; conditions: at up to 50 μM
T3 sequence (Q13163 1-448): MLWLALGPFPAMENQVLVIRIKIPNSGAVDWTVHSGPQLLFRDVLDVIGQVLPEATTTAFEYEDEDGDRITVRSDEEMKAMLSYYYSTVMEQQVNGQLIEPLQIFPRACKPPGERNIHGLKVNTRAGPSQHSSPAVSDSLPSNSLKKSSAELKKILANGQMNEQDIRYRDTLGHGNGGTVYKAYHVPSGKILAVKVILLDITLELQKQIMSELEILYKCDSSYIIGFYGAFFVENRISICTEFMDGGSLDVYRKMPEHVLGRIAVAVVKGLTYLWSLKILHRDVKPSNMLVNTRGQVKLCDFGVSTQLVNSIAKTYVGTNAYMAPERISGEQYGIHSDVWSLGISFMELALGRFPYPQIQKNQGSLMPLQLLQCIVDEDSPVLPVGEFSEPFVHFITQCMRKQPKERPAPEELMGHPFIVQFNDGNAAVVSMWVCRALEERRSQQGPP
Procedure, shortened: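 HeLa lysates (5 mg/mL total protein) were preincubated 15 min with test compound at 50, 10, 2, 0.8 or 0 μM. ATP or ADP acylphosphate probe was then added (5 μM final) for 10 min, and the reaction was stopped with urea and processed for MS. Each kinase signal came from up to four fragment ions of its peptide-probe conjugate. % inhibition was taken against untreated lysate, with duplicate reactions.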

[7] = Tolerability experiments in mice, 14 days
[8] = test system: cancer cell lines; experiment: Proliferation of a wide variety of cancer cell lines; assay type: cell-based
[9] = mouse, in vivo, ip, 50 mg/kg
[10] = Pharmacokinetics in Sprague-Dawley rats; assay type: in vivo; conditions: single oral dose of 2 mg/kg

Sequence of BMK1 (Q13164 whole entry): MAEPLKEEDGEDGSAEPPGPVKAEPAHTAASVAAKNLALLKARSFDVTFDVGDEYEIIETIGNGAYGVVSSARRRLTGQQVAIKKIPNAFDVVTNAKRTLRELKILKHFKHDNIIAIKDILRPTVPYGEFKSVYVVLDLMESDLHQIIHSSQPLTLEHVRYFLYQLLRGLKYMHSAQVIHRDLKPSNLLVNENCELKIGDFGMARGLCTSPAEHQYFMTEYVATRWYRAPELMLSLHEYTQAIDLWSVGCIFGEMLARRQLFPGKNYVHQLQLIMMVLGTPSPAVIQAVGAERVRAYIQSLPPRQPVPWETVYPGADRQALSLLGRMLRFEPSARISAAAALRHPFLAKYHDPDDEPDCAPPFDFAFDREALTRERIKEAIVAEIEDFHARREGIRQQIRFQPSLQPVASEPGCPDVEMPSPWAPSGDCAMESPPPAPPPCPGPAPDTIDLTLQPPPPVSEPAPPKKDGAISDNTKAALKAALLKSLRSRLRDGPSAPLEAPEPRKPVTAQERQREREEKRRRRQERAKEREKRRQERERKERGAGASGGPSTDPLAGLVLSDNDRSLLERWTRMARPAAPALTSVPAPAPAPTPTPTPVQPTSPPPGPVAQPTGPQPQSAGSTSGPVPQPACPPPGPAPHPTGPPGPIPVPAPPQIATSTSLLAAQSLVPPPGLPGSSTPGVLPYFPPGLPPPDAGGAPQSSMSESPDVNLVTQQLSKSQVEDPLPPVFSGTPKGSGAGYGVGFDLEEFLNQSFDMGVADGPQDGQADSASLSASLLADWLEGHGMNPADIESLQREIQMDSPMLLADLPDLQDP

With CCOc1cc(N2CCC(O)CC2)ccc1Nc1ncc2c(n1)N(C)c1ccccc1C(=O)N2C [XMD8-92] the “BMK1 activation in tumors” value [1] was “effectively inhibit”, the “p21 expression in tumors” value [1] was “induce” and the p21 expression ([2]; Pml+/+ MEF cells) was “significantly induced”. The “induction of p21 in PML null cells” value ([2]; Pml-/- MEF cells) was “substantially reduced”, the “incorporation of BrdU during tumor cell division” value ([3]; HeLa or LL/2 tumor sections, immuno-staining) was “effectively inhibited” and the “inhibition of tumor growth” value ([3]; mice, 50 mg/kg twice a day intraperitoneally) was 95%. For the same compound, the “side effects to the animals” value ([3]; tumor-bearing mice, 50 mg/kg twice a day intraperitoneally) was “without obvious side effects”, the “displacement by XMD8-92” value [4] was “greater than 90%” and the “inhibitory effect on TNK1” value [5] was “no significant inhibitory effect”. The “inhibition of MEK5” value [6] was “not significantly inhibited”, the vasculature instability ([7]; XMD8-92-treated mice) was “No vasculature instability” and the “plasma concentrations of drug” value ([7]; mice, IP dosing of 50 mg/kg, maintained throughout the 14 days) was “approximately 10 μM”. For the same compound, the effect on proliferation [8] was “inhibitory effect”, the tolerability [9] was “well tolerated” and the maximal plasma concentrations [10] was “approximately 500 nM”. For the same compound, the “time of maximal plasma concentrations” value [10] was ≤ 30 min and the “plasma concentration remaining 8 hr post dose” value ([10]; 8 hr) was 34 nM.
